Measurements as given in paper PMC2606940 (The Journal of General Physiology, 2009).
Changes are numbered by the printed parent chain. Read-outs that look alike come from different tables or passages of the source.

What was measured:
[1] = target: T1, CLC-0 E166C/E127Q/K519M mutant (Torpedo marmorata, UniProt P21564, C212S/E127Q/E166C/K519M); type: cell-based; settings: for IC50: read-out: Apparent affinity (K1/2)
T1 sequence (P21564 1-805 E127Q/E166C/C212S/K519M): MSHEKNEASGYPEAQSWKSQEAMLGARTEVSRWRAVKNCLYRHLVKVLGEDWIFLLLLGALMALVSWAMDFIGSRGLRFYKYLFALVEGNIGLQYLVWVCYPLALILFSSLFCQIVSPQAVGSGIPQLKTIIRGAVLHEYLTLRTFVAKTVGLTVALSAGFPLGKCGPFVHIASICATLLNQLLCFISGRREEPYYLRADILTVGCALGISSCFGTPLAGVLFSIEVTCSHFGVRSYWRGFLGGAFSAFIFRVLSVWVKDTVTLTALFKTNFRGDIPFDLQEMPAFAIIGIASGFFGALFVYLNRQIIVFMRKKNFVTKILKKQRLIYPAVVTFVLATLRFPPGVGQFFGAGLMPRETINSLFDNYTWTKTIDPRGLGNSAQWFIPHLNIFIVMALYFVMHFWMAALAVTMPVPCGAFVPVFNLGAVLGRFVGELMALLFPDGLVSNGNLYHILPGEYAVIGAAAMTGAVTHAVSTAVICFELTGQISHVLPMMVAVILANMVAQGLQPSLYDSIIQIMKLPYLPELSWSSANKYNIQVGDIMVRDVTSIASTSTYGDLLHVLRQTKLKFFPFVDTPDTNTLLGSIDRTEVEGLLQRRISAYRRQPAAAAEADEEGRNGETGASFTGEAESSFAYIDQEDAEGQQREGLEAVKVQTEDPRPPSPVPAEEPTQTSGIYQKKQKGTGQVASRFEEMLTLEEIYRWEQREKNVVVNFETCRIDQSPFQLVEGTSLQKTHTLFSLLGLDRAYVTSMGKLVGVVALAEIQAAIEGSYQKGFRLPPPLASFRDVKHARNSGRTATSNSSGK
Procedure, shortened: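 CLC-0 mutants (C212S background) were lipofectamine-transfected into HEK293 cells and recorded 1–3 d later from inside-out patches. Pipette and bath contained 130 mM NaCl, 5 MgCl2, 10 HEPES and 1 EGTA (pH 7.4). Test compound was perfused onto the cytoplasmic side. A +80 mV prepulse preceded steps to steady state. The last-10-ms current was normalized to bracketing blocker-free controls and fitted to a Langmuir function for K1/2.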

CLC-0 E166A mutant = target: T2, CLC-0 E166A mutant (Torpedo marmorata, UniProt P21564, C212S/E166A); settings: ref Traverso et al., 2003; cited from earlier work
T2 sequence (P21564 1-805 E166A/C212S): T1 sequence (P21564 1-805 E127Q/E166C/C212S/K519M) with Q127E, C166A, M519K

Question: For `O=C(O)COc1ccc(Cl)cc1` [CPA, p-chlorophenoxy acetate], which IC50 ([1]; −40 mV) is on record?
Answer: Its IC50 is 457 ± 30 µM.

Question: And the IC50 ([1]; −60 mV)?
Answer: Its IC50 is 240 ± 13 µM.

Question: And the IC50 ([1]; −80 mV)?
Answer: The IC50 was 132 ± 6 µM.

Question: What about the IC50 ([1]; −100 mV) of the same compound?
Answer: Its IC50 is 75 ± 3 µM.

Question: What about the IC50 ([1]; −120 mV) of the same compound?
Answer: Its IC50 is 47 ± 3 µM.

Question: And the IC50 ([1]; −140 mV)?
Answer: Its IC50 is 31 ± 2 µM.

Question: And the IC50 ([1]; −160 mV)?
Answer: The IC50 was 22 ± 2 µM.

Question: And the apparent koff ([1]; −160 mV)?
Answer: The apparent koff was 11.4 s⁻¹.

Question: And the apparent kon ([1]; −160 mV)?
Answer: Its apparent kon is 460000 M⁻¹ s⁻¹.

Question: And the “CPA-blocking affinity of E166A relative to wild-type channel (higher)” value (CLC-0 E166A mutant)?
Answer: The value was greater than 100 fold.
